From PMC4420653 (Biochemical pharmacology, 2015)
Several values for one entry are separate records, joined by “and”; a condition that tells them apart may be missing. Equal entries are not always repeated. Entries after “also recorded” stand apart in the source; their conditions may differ. Where two headings read alike, the source gives them in different places. One block for each compound: values may come before it.

Legend:
[1] = system: atRA formation in testes S10 fractions; assay: atRA formation velocity in testes S10 fractions from WIN 18,446 treated mice; assay type: in vivo, mouse
[2] = system: testis atRA concentrations; assay: Testis atRA concentrations after WIN 18,446 administration; assay type: in vivo, mouse; conditions: for testis atRA concentration: single dose
[3] = system: liver atRA concentrations; assay: Liver atRA concentrations after WIN 18,446 administration; assay type: in vivo, mouse
[4] = WIN 18,446 pharmacokinetics in mice; assay type: in vivo, mouse
[5] = system: atRA formation in mouse liver S10 fractions; assay: Inhibition of atRA formation by WIN 18,446 in liver S10 fractions; assay type: biochemical; conditions: read-out: IC50 for inhibition of atRA formation; pooled liver S10, 100 nM at-retinal, 2 mM NAD+
[6] = system: serum atRA concentrations; assay: Serum atRA concentrations after WIN 18,446 administration; assay type: in vivo, mouse
[7] = system: ALDH1A1 and ALDH1A2 protein expression; assay: ALDH1A1 and ALDH1A2 protein expression in liver and testis of treated mice; assay type: in vivo, mouse; conditions: 8 days of treatment
In short: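 Test compound was given orally at 125 mg/kg every 24 h for 8 days (n=3), alongside a single-dose group (n=3) and vehicle controls dosed with 1% gum tragacanth (n=8). S10 fractions (microsomes plus cytosol) were made from each mouse's testes (17–45 mg) and liver (114–309 mg), protein was measured by BCA, and ALDH1A1 and ALDH1A2 were quantified by LC-MS/MS. Mean ± SD.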

[8] = system: atRA formation in mouse testis S10 fractions; assay: Inhibition of atRA formation by WIN 18,446 in testis S10 fractions; assay type: biochemical
[9] = 500 nM, ultracentrifugation
ALDH1A2 = target: T1, ALDH1A2 (Mus musculus, UniProt Q62148); conditions: mouse testes S10 fractions
T1 sequence (Q62148 1-518): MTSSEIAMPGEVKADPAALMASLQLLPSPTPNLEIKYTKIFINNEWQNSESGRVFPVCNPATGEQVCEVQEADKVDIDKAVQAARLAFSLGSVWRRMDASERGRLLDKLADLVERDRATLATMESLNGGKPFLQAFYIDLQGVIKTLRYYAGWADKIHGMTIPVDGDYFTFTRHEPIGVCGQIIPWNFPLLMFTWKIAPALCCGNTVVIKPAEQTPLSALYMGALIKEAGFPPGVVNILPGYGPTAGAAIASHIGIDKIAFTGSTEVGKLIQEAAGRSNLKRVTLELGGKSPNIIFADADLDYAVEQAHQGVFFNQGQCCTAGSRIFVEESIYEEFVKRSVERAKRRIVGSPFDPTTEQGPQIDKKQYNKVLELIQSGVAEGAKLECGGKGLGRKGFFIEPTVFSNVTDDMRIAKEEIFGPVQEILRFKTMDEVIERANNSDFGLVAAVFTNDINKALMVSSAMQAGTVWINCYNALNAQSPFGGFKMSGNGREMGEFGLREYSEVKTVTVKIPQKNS

[10] = system: atRA formation in mouse liver S10 protein; assay type: biochemical
[11] = system: atRA formation in human testis; conditions: human testicular tissue; cited from earlier work
[12] = system: atRA formation in mouse liver S10 protein; assay: Time dependent inhibition of atRA formation in liver S10 protein; assay type: biochemical; conditions: pooled liver S10 protein, 1 µM WIN 18,446 preincubation
ALDH1A1 = conditions: read-out: Km of atRA formation; recombinant ALDH1A1; cited from earlier work
[13] = Tissue half-life of atRA from concentration-time curves after WIN 18,446; assay type: in vivo; conditions: C57BL/6-129, mouse, po, 125 mg/kg
AOX = conditions: cited from earlier work
[14] = system: atRA formation in the mouse liver; conditions: cited from earlier work
[15] = 125 mg/kg once a day for 8 days
[16] = eight daily doses 125 mg/kg po, mice

SMILES: O=C(NCCCCCCCCNC(=O)C(Cl)Cl)C(Cl)Cl [WIN 18,446]
decrease in atRA formation in testes S10 ([1]; at the time of the 8th dose (24 hours after 7th dose)): 79 ± 5%
decrease in atRA formation in testes S10 ([1]; testes collected 24 hours after single dose 125 mg/kg, 125 mg/kg): 55 ± 2% and 55%
average testicular atRA concentration over the 24 hours dosing interval [2, 15]: 1.5 ± 0.3 pmol/g
testicular atRA concentration, average for the dosing interval [2, 15]: 33 % of control and 33 ± 5 % of control
decrease in testicular atRA ([2]; abstract, dosing not specified): over 90%
time of first significant reduction of testis atRA ([2]; after the first dose, p < 0.01): 0.5 h
observed decrease in testis atRA concentrations ([2]; following WIN 18,446 dosing (compared with single dose prediction)): 67%
testis atRA concentration ([2]; 24 hours after dosing): 23 % of control
testis atRA concentration ([2]; by 4 hours): < 10 % of control
testicular atRA concentration ([2]; time 0 hr before the 8th dose): 60 % of control
average liver atRA concentration [3, 15]: 5.4 ± 1.9 pmol/g
reduction in average liver atRA concentration versus vehicle [3, 15]: 32% and 32 ± 3%
decrease in liver atRA ([3]; abstract, dosing not specified): 50%
time of first significant reduction of liver atRA ([3]; after the first dose, p < 0.01): 0.5 h
decrease in hepatic atRA concentration ([3]; single dose): 42%
time of return of liver atRA to baseline ([3]; single dose): 12 h
liver atRA concentration ([3]; single dose, by 4 hours after dosing): 58 % of control
hepatic atRA concentration on return ([3]; single dose, within 24 hours): 100%
average concentration over the 24 hour dosing interval ([4]; day 8 of dosing 125 mg/kg po): 3.5 µM
AUC0–24 [4, 16]: 87.6 µM·h
Cmax [4, 16]: 8.5 µM
increase in Cmax versus single dose ([4]; eight daily doses vs single dose): 7 fold
AUC0-∞ ([4]; single dose 125 mg/kg po, mice): 2.5 µM·h
Cmax ([4]; single dose 125 mg/kg po, mice): 1.3 µM
average concentration over a 24 hour interval ([4]; single dose 125 mg/kg po, mice): 0.1 µM
time to reach Cmax ([4]; single dose 125 mg/kg po, mice): ≤ 30 min
two compartment model parameter A ([4]; single dose, fit of equation 4): -6.6 µM
two compartment model parameter B ([4]; single dose, fit of equation 4): 6.2 µM
two compartment model parameter C ([4]; single dose, fit of equation 4): 0.4 µM
two compartment model parameter α ([4]; single dose, fit of equation 4): 1.3e+06 h⁻¹
two compartment model parameter β ([4]; single dose, fit of equation 4): 3.7 h⁻¹
two compartment model parameter γ ([4]; single dose, fit of equation 4): 0.2 hr-^1
IC50 [5]: 92 ± 2 nM
average serum atRA concentration [6, 15]: 1.3 ± 0.7 pmol/g
time of first significant decrease of serum atRA ([6]; after the first dose, p < 0.05): 2 h
time of return of serum atRA to baseline ([6]; single dose): 24 h
serum atRA concentration ([6]; single dose, by 4 hours): < 20 % of control
change in ALDH1A1 or ALDH1A2 expression in liver or testis [7]: not significantly altered; also recorded: not significantly changed
IC50 ([8]; read-out: IC50 for inhibition of atRA formation, pooled testis S10, 100 nM at-retinal, 2 mM NAD+): 59 ± 1 nM
maximum inhibition of atRA formation ([8]; testis S10 fractions): > 95%
fu in mouse serum [9]: > 0.99
KI (time dependent inhibition) (ALDH1A2): 420 ± 190 nM
inhibition of atRA formation ([10]; WIN 18,446 5000 nM alone, 1000 nM at-retinal, Figure 2D): 60 ± 2%
inhibition of atRA formation in human testis [11]: more than 95%
time dependent inhibition of atRA formation [12]: not liver S10 protein; also recorded: not in the liver

SMILES: CC1=C(/C=C/C(C)=C/C=C/C(C)=C/C=O)C(C)(C)CCC1 [at-retinal, all-trans retinal]
Km (ALDH1A1): 0.285 µM

half-life ([13]; liver): < 30 min
half-life ([13]; serum): 30 ± 6 min
half-life ([13]; testis): 78 ± 6 min
SMILES: CC1=C(/C=C/C(C)=C/C=C/C(C)=C/C(=O)O)C(C)(C)CCC1 [atRA, all-trans retinoic acid]

SMILES: NNc1nncc2ccccc12 [hydralazine]
KI (AOX): 83000 ± 27000 nM
kinact (AOX): 3.8 ± 0.4 hr-^1
inhibition of atRA formation ([10]; hydralazine 1 mM, 45 min preincubation, liver S10, 1000 nM at-retinal): approximately 50%

SMILES: Cc1ncc(CO)c(C=O)c1O [pyridoxal]
inhibition of atRA formation [14]: approximately 5%
